According to paper PMC7982131 (Circulation. Heart Failure, 2021):
Values belong to the compound of their own block, whether it stands above or below them.

How the values were obtained:
other GPCRs = test: GPCR selectivity assays, cardiovascular receptor safety panel; format: binding, human; details: tested up to 30 µmol/L
human APJ [1] = target: T1, human APJ (Homo sapiens, UniProt P35414); test: cAMP inhibition assay, HEK293 ZF cells; format: cell-based
T1 sequence (P35414 1-380): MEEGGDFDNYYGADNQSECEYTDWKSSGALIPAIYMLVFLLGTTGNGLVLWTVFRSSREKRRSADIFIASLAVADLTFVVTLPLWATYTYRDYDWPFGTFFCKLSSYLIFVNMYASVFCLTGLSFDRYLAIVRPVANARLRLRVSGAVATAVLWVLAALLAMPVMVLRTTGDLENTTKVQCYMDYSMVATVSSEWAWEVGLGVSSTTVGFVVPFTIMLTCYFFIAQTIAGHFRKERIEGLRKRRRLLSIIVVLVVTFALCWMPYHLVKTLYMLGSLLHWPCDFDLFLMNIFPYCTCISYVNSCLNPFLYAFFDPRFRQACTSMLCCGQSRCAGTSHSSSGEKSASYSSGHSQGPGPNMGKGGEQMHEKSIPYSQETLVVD

human APJ [2] = target: T1, human APJ; test: BRET-based biosensor assays; format: cell-based
[3] = test system: instrumented anesthetized rats; test: Acute hemodynamics, 15-min IV infusion of BMS-986224; format: in vivo, rat; details: for CO percentage change from baseline / SV percentage change from baseline: 15 min
Method in brief: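 Male Sprague-Dawley rats (≥250 g), anesthetized and surgically instrumented, received a 15-min IV infusion of test compound at 1, 10 or 100 μg/kg per min, then a 15-min washout. Vehicle-infused rats served as comparison. SV, CO, dP/dtmax, HR and mean arterial pressure were expressed as percentage change from baseline. Plasma exposure was sampled at each dose.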

[4] = Plasma exposure during and after IV infusion, anesthetized cannulated rats; format: in vivo, rat
[5] = test system: RHR (renal hypertensive rat) model; test: RHR model, subcutaneous infusion via osmotic minipump; format: in vivo; details: SC infusion
Method in brief: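 Renal hypertensive rats (male Sprague-Dawley) received test compound for 10 days by subcutaneous osmotic minipump. The low dose targeted a steady-state plasma level of ≈100 nmol/L; the high dose targeted ≈10-fold more. SV, CO and diastolic parameters were assessed by echocardiography, with cardiac fibrosis and heart weight also scored. One-way ANOVA with Tukey or Dunnett tests was used.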

[6] = test system: RHR (renal hypertensive rat) model; test: RHR model, oral BID study; format: in vivo
[7] = test system: RHR (renal hypertensive rat) model; test: RHR model, oral QD study; format: in vivo; details: both doses (0.06 and 0.2 mg/kg)
[8] = Plasma concentrations of BMS-986224 in the RHR studies; format: in vivo, rat; details: for steady-state plasma concentration: SC 10-day infusion
Method in brief: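 Renal hypertensive rat model in male Sprague-Dawley rats. Dosing was either a 10-day SC infusion by osmotic minipump or oral BID dosing at 0.1 and 1 mg/kg. The SC low dose targeted a steady-state level of ≈100 nmol/L, and the high dose targeted ≈10-fold more. The oral doses targeted ≈200 nmol/L at peak or trough. Peak, trough and steady-state plasma levels were measured, and AUC(0–24) was derived.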

[9] = test system: instrumented anesthetized rats; test: Acute hemodynamics, dobutamine single dose 15-min IV infusion; format: in vivo, rat; details: 1 μg/kg/min IV, N=8
Method in brief: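 Male Sprague-Dawley rats (≥250 g), anesthetized and surgically instrumented; test agents given as a 15-min IV infusion followed by a 15-min washout. Cardiac output and heart rate were expressed as percentage change from baseline during and after infusion. Paired Student t test was used for significance.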

[10] = 40 mg/kg/day SC infusion, BID study

EC50 (human APJ [1]): 0.02 ± 0.02 nM
signaling bias relative to (Pyr1) apelin-13 (human APJ [2]): lack of bias
relative activity vs (Pyr1) apelin-13, ΔLog (RA) (human APJ [2]; ratio of Ymax and EC50, each signaling readout): > 0
Plasma exposure ([4]; 1 μg/kg per minute IV): 95 ± 5 nmol/L
free plasma concentration at the minimum effective dose ([4]; adjusted for protein binding, 1 μg/kg per minute): 2 nM
steady-state plasma concentration ([8]; HD): 2686 nmol/L
steady-state plasma concentration ([8]; low dose): 102 nmol/L
area under the plasma drug concentration−time curve (0–24) ([8]; oral 0.1 mg/kg BID): 3.42 µM·h
peak plasma concentration ([8]; oral 0.1 mg/kg BID): 205 ± 11 nmol/L
trough plasma concentration ([8]; oral 0.1 mg/kg BID): 25 ± 4 nmol/L
area under the plasma drug concentration−time curve (0–24) ([8]; oral 1 mg/kg BID): 34.3 µM·h
peak plasma concentration ([8]; oral 1 mg/kg BID): 2095 ± 161 nmol/L
trough plasma concentration ([8]; oral 1 mg/kg BID): 302 ± 29 nmol/L
Compound: CCOCc1nc(O)c(-c2nnc(Cc3ccc(Cl)cn3)o2)c(O)c1-c1c(OC)cccc1OC [BMS-986224]
binding/activity at other GPCRs (other GPCRs): did not bind other GPCRs
CO percentage change from baseline ([3]; 1 μg/kg/min IV): 8.2%
SV percentage change from baseline ([3]; 1 μg/kg/min IV): 6.0%
decrease in mean arterial pressure from baseline ([3]; 10 μg/kg per minute, P<0.001 versus vehicle): 1.9%
CO percentage change from baseline ([3]; 10 μg/kg/min IV): 15.4%
SV percentage change from baseline ([3]; 10 μg/kg/min IV): 12.6%
CO percentage change from baseline ([3]; 100 μg/kg/min IV): 15.9%
SV percentage change from baseline ([3]; 100 μg/kg/min IV): 12.3%
maximum increase in CO ([3]; 15-min IV infusion): ≈ 15%
maximum effective dose ([3]; based on the increases in CO): 10 μg/kg per minute
minimum effective dose ([3]; based on the increases in CO): 1 μg/kg per minute
other measured parameters (diastolic parameters, cardiac fibrosis, heart weight) [5]: without affecting
SV and CO ([5]; high dose 3 mg/kg/day, 3 mg/kg/day): not noted
LV mass or EF vs vehicle ([6]; oral BID, trough): no significant differences
SV and CO [7]: increased

Compound: CC(CCc1ccc(O)cc1)NCCc1ccc(O)c(O)c1 (centres unmarked) [Dobutamine]
Cardiac output % change from baseline [9]: 11.2%

Compound: CCOC(=O)[C@H](CCc1ccccc1)N[C@@H](C)C(=O)N1CCC[C@H]1C(=O)O [Enalapril]
LV end-diastolic volume vs vehicle [6, 10]: increased
LV mass, heart weight, and EF vs vehicle [6, 10]: reduced
SV, CO, and HR vs vehicle [6, 10]: without significant effect
